Test results taken from ChEMBL document CHEMBL1126715, “Synthesis and tissue distribution of (m-[125I]iodobenzyl)trozamicol ([125I]MIBT): potential radioligand for mapping central cholinergic innervation” (J Med Chem, 1993).

Columns and labels:
[1] = species: Rattus norvegicus; experiment: Tissue distribution in rat thyroid after 180 minutes (n=3); assay type: ADME, organism-based, Thyroid gland; details: in vivo, 3 h
In short: (§1)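 Male Wistar rats (200-350 g) under ether anesthesia; radiotracer (3-5 μCi in 0.1 mL 50% aqueous ethanol) given iv. At 5, 30, 60 and 180 min, blood was drawn by cardiac puncture and animals were killed by cardiectomy. Organs were weighed and γ-counted against a 1:100 dilution of the injected dose. Results are given as % injected dose/g tissue; ratios are taken between tissue levels.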

[2] = Ratio of tissue distribution between rat heart and blood after 5 min; assay type: ADME, organism-based; details: heart and blood; in short: as §1
[3] = species: Rattus norvegicus; experiment: Tissue distribution in rrat heart after 60 minutes (n=3); assay type: ADME, organism-based; details: in vivo, 1 h; in short: as §1
[4] = species: Rattus norvegicus; experiment: Effect of 4-aminobenzovesamicol on the regional distribution of compound in the rat brain caudate-putamen (n=4) [0.40 (0.35-0.47)]; assay type: ADME, organism-based; details: in vivo
[5] = species: Rattus norvegicus; experiment: Effect of 4-aminobenzovesamicol on the regional distribution of compound in the remainder of rat brain (n=4) [0.21 (0.17-0.23)]; assay type: ADME, organism-based; details: in vivo
[6] = species: Rattus norvegicus; experiment: Ratio of tissue distribution between rat brain and blood after 180 min; assay type: ADME, organism-based; details: 3 h
In short: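 Male Wistar rats (200-350 g) under ether anesthesia, iv radiotracer (3-5 μCi in 0.1 mL 50% aqueous ethanol). At 5, 30, 60, 180 min blood taken by cardiac puncture, animal killed by cardiectomy; organs weighed, γ-counted against 1:100 injected-dose dilution; % injected dose/g tissue; brain/blood ratio.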

[7] = species: Rattus norvegicus; experiment: Tissue distribution in rat spleen after 30 minutes (n=3); assay type: ADME, organism-based; details: in vivo, 0.5 h; in short: as §1
[8] = species: Rattus norvegicus; experiment: Ratio of tissue distribution between rat brain and blood after 60 min; assay type: ADME, organism-based; details: 1 h; in short: as §1
[9] = Ratio of tissue distribution between rat heart and blood after 120 min; assay type: ADME, organism-based
[10] = species: Rattus norvegicus; experiment: Regional kinetics in the rat brain caudate-putamen at 30 minutes; assay type: ADME, organism-based; details: in vivo, 0.5 h
In short: (§2)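 Male Wistar rats (n = 4 per time point) under ether received (+)-radiotracer iv (2 μCi in 100 μL 50% aqueous EtOH). They were killed at 30, 120 or 180 min. Brains were partially frozen and dissected into striatum, cerebellum, cortex and remainder. Regions were γ-counted against injected-dose dilutions and expressed as % injected dose/g tissue.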

[11] = species: Rattus norvegicus; experiment: Effect of vesamicol on the accumulation in rat lung [1.56 (1.28-1.90)]; assay type: ADME, organism-based; details: in vivo
In short: (§3)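 Male Wistar rats (n = 4/group) given iv vehicle (100 μL 50% aqueous EtOH) or dl-vesamicol (1.01 μmol/kg); 15 min later iv radiotracer (2.0 μCi in 100 μL 50% aqueous EtOH); killed 30 min post-tracer. Blood by cardiac puncture, organs weighed and γ-counted vs 1:100 injected-dose dilution; % dose/g tissue (range); tissue/blood ratios.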

[12] = species: Rattus norvegicus; experiment: Ratio of tissue distribution between rat heart and blood after 60 min; assay type: ADME, organism-based; details: other tissue, 1 h; in short: as §1
[13] = species: Rattus norvegicus; experiment: Tissue distribution in rat heart after 180 minutes (n=3); assay type: ADME, organism-based; details: in vivo, 3 h; in short: as §1
[14] = species: Rattus norvegicus; experiment: Ratio of regional kinetics between rat brain caudate and cortex at 30 minutes; assay type: ADME, organism-based; details: in vivo, 0.5 h
In short: (§4)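 Male Wistar rats (n = 4/group) under ether anesthesia, iv (+)-[125I]MIBT (2 μCi in 100 μL 50% aqueous EtOH); killed at 30, 120, 180 min. Brains partially frozen, dissected into striatum, cerebellum, cortex and remainder; radioactivity counted, % dose/g vs injected-dose dilutions; caudate/cortex and caudate/cerebellum ratios.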

[15] = species: Rattus norvegicus; experiment: Tissue distribution in rat kidney after 60 minutes (n=3); assay type: ADME, organism-based; details: in vivo, 1 h; in short: as §1
[16] = species: Rattus norvegicus; experiment: Effect of vesamicol on the accumulation in rat kidney [1.76 (1.55-2.08)]; assay type: ADME, organism-based; details: in vivo; in short: as §3
[17] = species: Rattus norvegicus; experiment: Tissue distribution in rat kidney after 30 minutes (n=3); assay type: ADME, organism-based; details: in vivo, 0.5 h; in short: as §1
[18] = species: Rattus norvegicus; experiment: Tissue distribution in rat muscle after 60 minutes (n=3); assay type: ADME, organism-based; details: in vivo, 1 h
In short: (§5)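 Male Wistar rats (200-350 g) under ether, iv [125I]tracer (3-5 μCi in 0.1 mL 50% aqueous EtOH). At 5, 30, 60 or 180 min, blood taken by cardiac puncture and the rat killed by cardiectomy. Organs weighed and γ-counted against 1:100 dilutions of the injected dose; results in % injected dose/g, with range.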

[19] = species: Rattus norvegicus; experiment: Effect of haloperidol on the regional distribution of compound in the rat cerebellum (n=4) [0.22 (0.18-0.24)]; assay type: ADME, organism-based; details: in vivo
[20] = species: Rattus norvegicus; experiment: Ratio of regional kinetics between rat brain caudate and cerebellum at 180 minutes; assay type: ADME, organism-based; details: in vivo, 3 h; in short: as §4
[21] = species: Rattus norvegicus; experiment: Effect of vesamicol on the accumulation in rat blood [0.05 (0.04-0.06)]; assay type: ADME, organism-based; details: in vivo; in short: as §3
[22] = species: Rattus norvegicus; experiment: Regional kinetics in the remainder of rat brain at 180 minutes; assay type: ADME, organism-based; details: in vivo, 3 h; in short: as §2
[23] = species: Rattus norvegicus; experiment: Tissue distribution in rat spleen after 180 minutes (n=3); assay type: ADME, organism-based; details: in vivo, 3 h; in short: as §1
[24] = species: Rattus norvegicus; experiment: Tissue distribution in rat brain after 5 minutes (n=3); assay type: ADME, organism-based; details: in vivo; in short: as §1
[25] = species: Rattus norvegicus; experiment: Ratio of effect haloperidol on regional distribution between rat brain caudate and cerebellum; assay type: ADME, organism-based; details: in vivo
[26] = species: Rattus norvegicus; experiment: Regional kinetics in the rat cerebellum at 30 minutes; assay type: ADME, organism-based; details: in vivo, 0.5 h; in short: as §2
[27] = species: Rattus norvegicus; experiment: Tissue distribution in rat gonads after 5 minutes (n=3); assay type: ADME, organism-based, Gonad; details: in vivo; in short: as §1
[28] = species: Rattus norvegicus; experiment: Tissue distribution in rat heart after 30 minutes (n=3); assay type: ADME, organism-based; details: in vivo, 0.5 h; in short: as §5
[29] = species: Rattus norvegicus; experiment: Effect of vesamicol on the accumulation in rat gonads [0.15 (0.14-0.15)]; assay type: ADME, organism-based; details: in vivo; in short: as §3
[30] = species: Rattus norvegicus; experiment: Tissue distribution in rat thyroid after 30 minutes (n=3); assay type: ADME, organism-based, Thyroid gland; details: in vivo, 0.5 h; in short: as §1
[31] = species: Rattus norvegicus; experiment: Tissue distribution in rat brain after 180 minutes (n=3); assay type: ADME, organism-based; details: in vivo, 3 h; in short: as §5
[32] = species: Rattus norvegicus; experiment: Tissue distribution in rat blood after 5 minutes (n=3); assay type: ADME, organism-based; details: in vivo; in short: as §1
[33] = species: Rattus norvegicus; experiment: Tissue distribution in rat liver after 30 minutes (n=3); assay type: ADME, organism-based; details: in vivo, 0.5 h; in short: as §1
[34] = species: Rattus norvegicus; experiment: Tissue distribution in rat kidney after 180 minutes (n=3); assay type: ADME, organism-based; details: in vivo, 3 h; in short: as §1
[35] = species: Rattus norvegicus; experiment: Effect of vesamicol on the accumulation in rat brain [0.51 (0.45-0.66)]; assay type: ADME, organism-based; details: in vivo; in short: as §3
[36] = species: Rattus norvegicus; experiment: Tissue distribution in rat gonads after 60 minutes (n=3); assay type: ADME, organism-based, Gonad; details: in vivo, 1 h; in short: as §5
[37] = species: Rattus norvegicus; experiment: Regional kinetics in the rat brain cortex at 120 minutes; assay type: ADME, organism-based; details: in vivo, 2 h; in short: as §2
[38] = species: Rattus norvegicus; experiment: Ratio of tissue distribution between rat heart and blood after 30 min; assay type: ADME, organism-based; details: other tissue, 0.5 h; in short: as §1
[39] = species: Rattus norvegicus; experiment: Effect of vesamicol on the accumulation in rat thyroid [1.77 (1.47-1.93)]; assay type: ADME, organism-based, Thyroid gland; details: in vivo
In short: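 Male Wistar rats. Pretreatment at t = 0 was iv vehicle (50% aqueous EtOH) or iv dl-vesamicol (1.01 μmol/kg). At 15 min, iv [125I]tracer (2.0 μCi in 100 μL 50% aqueous EtOH) was given; rats were killed 30 min later. Tissues were weighed and γ-counted, and values expressed as % injected dose/g; n = 4 per group.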

[40] = species: Rattus norvegicus; experiment: Tissue distribution in rat gonads after 30 minutes (n=3); assay type: ADME, organism-based, Gonad; details: in vivo, 0.5 h; in short: as §1
[41] = species: Rattus norvegicus; experiment: Regional kinetics in the rat brain caudate-putamen at 120 minutes; assay type: ADME, organism-based; details: in vivo, 2 h; in short: as §2
[42] = species: Rattus norvegicus; experiment: Tissue distribution in rat liver after 180 minutes (n=3); assay type: ADME, organism-based; details: in vivo, 3 h; in short: as §5
[43] = species: Rattus norvegicus; experiment: Regional kinetics in the rat cerebellum at 180 minutes; assay type: ADME, organism-based; details: in vivo, 3 h; in short: as §2
[44] = species: Rattus norvegicus; experiment: Tissue distribution in rat brain after 60 minutes (n=3); assay type: ADME, organism-based; details: in vivo, 1 h; in short: as §1

O[C@@H]1CCN(Cc2cccc([125I])c2)C[C@H]1N1CCC(c2ccccc2)CC1 (stereo in doubt; (+))
Dose/g [1]: 13.13% | Kp at 5 min [2]: 4.68 | Dose/g [3]: 0.15% | Dose/g [4]: 0.23% | Dose/g [5]: 0.15% | Ratio [6]: 2.35 | Dose/g [7]: 1.07% | Ratio [8]: 3.08 | Kp at 2 h [9]: 1.6 | Dose/g [10]: 0.64% | Dose/g [11]: 1.59% | Ratio [12]: 1.7 | Dose/g [13]: 0.1% | Ratio [14]: 0.98 | Dose/g [15]: 0.87% | Dose/g [16]: 0.91% | Dose/g [17]: 1.32% | Dose/g [18]: 0.11% | Dose/g [19]: 0.09% | Ratio [20]: 2.95 | Dose/g [21]: 0.05% | Dose/g [22]: 0.25% | Dose/g [23]: 0.44% | Dose/g [24]: 0.57% | Ratio [25]: 10.97 | Dose/g [26]: 0.53% | Dose/g [27]: 0.13% | Dose/g [28]: 0.26% | Dose/g [29]: 0.15% | Dose/g [30]: 2.33% | Dose/g [31]: 0.15% | Dose/g [32]: 0.24% | Dose/g [33]: 2.18% | Dose/g [34]: 0.5% | Dose/g [35]: 0.3% | Dose/g [36]: 0.17% | Dose/g [37]: 0.4% | Ratio [38]: 2.33 | Dose/g [39]: 2.02% | Dose/g [40]: 0.15% | Dose/g [41]: 0.67% | Dose/g [42]: 1.18% | Dose/g [43]: 0.17% | Dose/g [44]: 0.27%
